Runt-SMMHC FRET: blocks binding of human RUNX1 Runt domain to CBFb-SMMHC. Q01196+Q13951. AID 1434. inhibition, % at 20 µM. 220,000 tested, 0.74% active. Cerulean-Runt/Venus-CBFb-SMMHC FRET ratio 530/480, 1 h;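 active = mean inhibition across duplicate retests at 20 µM reaching about 50%, limit read from the data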;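 note: inhibitors lower the FRET ratio by blocking Runt binding to CBFb-SMMHC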
Runt-CBFb FRET: Runt domain-CBFb interaction inhibition; 220,000 tested, 0.46% active; inhibition, % at 20 µM; Q01196+Q13951; Cerulean-Runt/Venus-CBFb FRET ratio 530/480, 1 h;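 active = inhibition over about 50% at 20 µM in the single-dose screen, limit read from the data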
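test system = Cerulean-Runt domain fusion protein, energy donor | probe or stimulus = Venus-CBFb binding partner, 100 nM | incubation = two 1 h room-temperature incubations shielded from light | detection = fluorescence energy transfer, 422 nm excitation, 530/480 nm emission | measure = loss of energy transfer signal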
RanGTP-Imp inh: inhibitors of RanGTP-importin-beta interaction, primary screen, biochemical, FRET, CFP-Ran, YFP-importin-beta, homogeneous; inhibition, % (test concentration not listed); cell-free CFP-Ran/YFP-importin-beta FRET ratio; 300,000 tested, 1.1% active;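 active = more than half of the replicate wells show a fall in the fluorescence ratio signal beyond about 16%, limit read from the data, passing the limit was not always enough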
Hck-Nef inh: human Hck-Nef kinase inhibition. Recombinant Hck-YEEI plus Nef, Z-Lyte FRET kinase assay. inhibition, % at 20 µM. 220,000 tested, 0.68% active;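 active = Hck-Nef kinase inhibition above about 50%, limit read from the data; inactive = inhibition below that limit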
PfM18AAP inh: blocks P. falciparum M18 aspartyl aminopeptidase. 290,000 tested, 1.2% active. inhibition, % at 7.35 µM. recombinant PfM18AAP, H-Glu-NHMec fluorogenic cleavage. AID 1822;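 active = inhibition above the campaign mean inhibition over all tested compounds plus 3 SD, cut at about 28% in these data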
RBBP9 inhibitor: human RBBP9 hydrolase inhibition; recombinant RBBP9, FP-Rh probe fluorescence polarization; 220,000 tested, 0.2% active; AID 1515; inhibition, % at 7.94 µM;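 active = inhibition above the campaign mean of all tested compounds plus 3 SD, cut at about 14% in these data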
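System: RBBP9 protein | Quantity: 2.5 µM RBBP9 dispensing solution, before mixing | Reagent: FP-Rh probe, 375 nM dispensing solution | Timing: Enzyme-compound preincubation 30 min, then probe labeling 45 min, 25 °C | Measured by: Fluorescence polarization | Read-out: % inhibition | Replication: One well per compound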
Hck-Nef confirm: confirmation of Hck-Nef kinase inhibitors; shares compounds with Hck-Nef inh; Recombinant Hck-YEEI:Nef, Z-Lyte FRET kinase assay; calls only at 10 µM; 1,300 tested, 28% active; AID 463188;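 active = average inhibition of at least 50%, with Z-scores no higher than 3 in both the phospho-tyrosine peptide and fluorescence counterscreens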
Of the large screens only hits and unclear results are named; the others gave an inactive call (follow-up assays come after a bar, where shown). Hits are enriched below; roughly 2.9% of the tested compounds scored in any of these assays.

CCN(CC)CCN=Cc1c(O)n(CCc2ccccc2)c(=O)[nH]c1=O	Hck-Nef inh 62 | Hck-Nef confirm inactive
NC(=S)N/N=C/c1coc2ccccc2c1=O	Hck-Nef inh 53, PfM18AAP inh 29 | Hck-Nef confirm inactive
COc1ccccc1C(=O)Nc1ccc2c(c1)CC1(C(=O)N(C)C(=O)N(C)C1=O)C1CCCN21 (configuration not stated)	none (no result: Runt-SMMHC FRET, Runt-CBFb FRET, Hck-Nef inh, RBBP9 inhibitor)
Cc1ccccc1C1=NCC(=O)N(CC(=O)N2CCCCC2)c2sc(C)c(C)c21	none
O=C1NC(=O)C(=Cc2coc3ccccc3c2=O)C(=O)N1	Hck-Nef inh 97 | Hck-Nef confirm active
O=C1NC(=O)C(=Cc2ccc(-c3ccccc3[N+](=O)[O-])o2)C(=O)N1	Hck-Nef inh 76 | Hck-Nef confirm active
COC(=O)C(C)NC(=S)N1CC2C[C@@H](C1)Cn1c2cccc1=O (some centres not stated)	none (no result: Runt-SMMHC FRET, Runt-CBFb FRET, Hck-Nef inh, RBBP9 inhibitor)
O=C(O)Cn1cc(/C=C2\C(=O)NC(=O)N(Cc3ccco3)C2=O)c2ccccc21	Hck-Nef inh 74 | Hck-Nef confirm inactive
COC1C(OC(=O)c2ccc(C)[nH]2)C(O)C(Oc2ccc3c(O)c(NC(=O)c4ccc(O)c(CC=C(C)C)c4)c(=O)oc3c2Cl)OC1(C)C (configuration not stated)	Hck-Nef inh 55 (no result: RanGTP-Imp inh) | Hck-Nef confirm inactive

Bioassay records from PubChem.
